Source: ChEMBL document CHEMBL2375227, “Novel small molecules as apoptosis inducers: synthesis, preliminary structure-activity relationships, and in vitro biological evaluation” (Bioorg Med Chem Lett, 2013)
Blank lines part the entries; values can stand above or below the compound they belong to.

How the values were obtained:
[1] = Antiproliferative activity against human H460 cells after 48 hrs by MTT assay; assay type: functional, cell-based; conditions: NCI-H460, 48 h
How it was run: (§1)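 Cells seeded at 3 × 10^3/well and grown 24 h, then exposed to compounds for 48 h. MTT (5 mg/ml stock) added for 2 h at 37 °C, supernatant removed, formazan dissolved in DMSO 15-20 min. Absorbance read at 570 nm. IC50 per cell line, mean of three determinations.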

HeLa = assay: Antiproliferative activity against human HeLa cells after 48 hrs by MTT assay; assay type: functional, cell-based; how it was run: as §1
[2] = Antiproliferative activity against human A875 cells after 48 hrs by MTT assay; assay type: functional, cell-based; conditions: A875, 48 h; how it was run: as §1
A875 [3] = assay: Induction of apoptosis in human A875 cells assessed as appearance of condensed nuclei after 36 hrs by Hoechst 33342 staining-based fluorescence microscopic analysis; assay type: functional, cell-based
How it was run: (§2)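 A875 cells (1 × 10^5/well) cultured 24 h, then treated for 36 h at 0.38, 0.75 or 1.5 µM. After PBS rinse and fixation in 75% ethanol, morphology checked by inverted bright-field microscope. Nuclei then stained with Hoechst 33342 (2 µg/mL in PBS) and examined by fluorescence microscopy for condensed, fragmented nuclei.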

A875 [4] = assay: Induction of apoptosis in human A875 cells assessed as cell shrinkage and rounding up after 36 hrs by Hoechst 33342 staining-based fluorescence microscopic analysis; assay type: functional; how it was run: as §2
A875 [5] = assay: Induction of apoptosis in human A875 cells after 48 hrs by propidium iodide staining-based flow cytometric analysis; assay type: functional, cell-based
[6] = Cell cycle arrest in human A875 cells assessed as accumulation at S phase at 1.5 uM after 48 hrs by propidium iodide staining-based flow cytometric analysis (reference value: 11.46%); assay type: functional
[7] = Cell cycle arrest in human A875 cells assessed as accumulation at S phase at 0.75 uM after 48 hrs by propidium iodide staining-based flow cytometric analysis (reference value: 11.46%); assay type: functional
[8] = Cell cycle arrest in human A875 cells assessed as accumulation at S phase at 0.38 uM after 48 hrs by propidium iodide staining-based flow cytometric analysis (reference value: 11.46%); assay type: functional
[9] = Cell cycle arrest in human A875 cells assessed as accumulation at G2/M phase at 1.5 uM after 48 hrs by propidium iodide staining-based flow cytometric analysis (reference value: 10.36%); assay type: functional
[10] = Cell cycle arrest in human A875 cells assessed as accumulation at G2/M phase at 0.75 uM after 48 hrs by propidium iodide staining-based flow cytometric analysis (reference value: 10.36%); assay type: functional
[11] = Cell cycle arrest in human A875 cells assessed as accumulation at G2/M phase at 0.38 uM after 48 hrs by propidium iodide staining-based flow cytometric analysis (reference value: 10.36%); assay type: functional
[12] = Cell cycle arrest in human A875 cells assessed as accumulation at G0/G1 phase at 1.5 uM after 48 hrs by propidium iodide staining-based flow cytometric analysis (reference value: 78.18%); assay type: functional
[13] = Cell cycle arrest in human A875 cells assessed as accumulation at G0/G1 phase at 0.75 uM after 48 hrs by propidium iodide staining-based flow cytometric analysis (reference value: 78.18%); assay type: functional
[14] = Cell cycle arrest in human A875 cells assessed as accumulation at G0/G1 phase at 0.38 uM after 48 hrs by propidium iodide staining-based flow cytometric analysis (reference value: 78.18%); assay type: functional
[15] = Induction of apoptosis in human A875 cells at 1.5 uM after 48 hrs by propidium iodide staining-based flow cytometric analysis (reference value: 1.56%); assay type: functional
[16] = Induction of apoptosis in human A875 cells at 0.75 uM after 48 hrs by propidium iodide staining-based flow cytometric analysis (reference value: 1.56%); assay type: functional
[17] = Induction of apoptosis in human A875 cells at 0.38 uM after 48 hrs by propidium iodide staining-based flow cytometric analysis (reference value: 1.56%); assay type: functional
[18] = Induction of apoptosis in human A875 cells at 1.5 uM after 24 hrs by propidium iodide staining-based flow cytometric analysis (reference value: 1.14%); assay type: functional
[19] = Induction of apoptosis in human A875 cells at 0.75 uM after 24 hrs by propidium iodide staining-based flow cytometric analysis (reference value: 1.14%); assay type: functional
[20] = Induction of apoptosis in human A875 cells at 0.38 uM after 24 hrs by propidium iodide staining-based flow cytometric analysis (reference value: 1.14%); assay type: functional
BXPC-3 = assay: Antiproliferative activity against human BxPC3 cells after 48 hrs by MTT assay; assay type: functional, cell-based; conditions: BXPC-3, 48 h; how it was run: as §1
HCT-116 = assay: Antiproliferative activity against human HCT116 cells after 48 hrs by MTT assay; assay type: functional, cell-based; conditions: HCT-116, 48 h; how it was run: as §1
A549 = assay: Antiproliferative activity against human A549 cells after 48 hrs by MTT assay; assay type: functional, cell-based; conditions: A549, 48 h; how it was run: as §1
HepG2 = assay: Antiproliferative activity against human HepG2 cells after 48 hrs by MTT assay; assay type: functional, cell-based; conditions: HepG2, 48 h; how it was run: as §1
Bel-7402 = assay: Antiproliferative activity against human Bel7402 cells after 48 hrs by MTT assay; assay type: functional, cell-based; conditions: Bel-7402, 48 h; how it was run: as §1
SMMC-7721 = assay: Antiproliferative activity against human SMMC7721 cells after 48 hrs by MTT assay; assay type: functional, cell-based; conditions: SMMC-7721, 48 h; how it was run: as §1
HT-29 = assay: Antiproliferative activity against human HT-29 cells after 48 hrs by MTT assay; assay type: functional, cell-based; conditions: HT-29, 48 h; how it was run: as §1

- IC50 (HeLa): > 80 µM
SMILES: CC(C)(C)C(=O)Nc1ccc(SCC(=O)Nc2cc(Cl)ccn2)cc1
- IC50 [1]: 35.3 µM
- IC50 [2]: > 80 µM

- IC50 (HeLa): > 80 µM
SMILES: O=C(CSc1ccc(NC(=O)CCl)cc1)NCc1ccc(Cl)cc1
- IC50 [1]: 23.1 µM
- IC50 [2]: 8.9 µM

- IC50 (HeLa): 70.5 µM
SMILES: Cc1ccnc(Cl)c1NC(=O)CSc1nnc(NC(=O)CCl)s1
- IC50 [1]: 59.6 µM
- IC50 [2]: 34.7 µM

- IC50 (HeLa): > 80 µM
SMILES: COc1ccccc1C(=O)Nc1nnc(SCC(=O)Nc2ccc(C)cn2)s1
- IC50 [1]: > 80 µM
- IC50 [2]: > 80 µM

- IC50 (BXPC-3): 0.19 µM
- IC50 (HCT-116): 0.61 µM
- IC50 (A549): 0.59 µM
- IC50 (HepG2): 3.6 µM
- IC50 (Bel-7402): 0.45 µM
- IC50 (SMMC-7721): 0.35 µM
- IC50 (HT-29): 8.7 µM
- IC50 (HeLa): 2.5 µM
SMILES: O=C(CCl)Nc1ccc(SCC(=O)Nc2ccc(Cl)cn2)cc1
- Activity (A875 [3]): Dose-dependent effect
- Activity (A875 [4]): Dose-dependent effect
- Activity (A875 [5]): Dose-dependent effect
- Activity [6]: 39.6%
- Activity [7]: 31.2%
- Activity [8]: 29.1%
- Activity [9]: 29.9%
- Activity [10]: 21.8%
- Activity [11]: 10.8%
- Activity [12]: 30.5%
- Activity [13]: 48.9%
- Activity [14]: 60%
- Activity [15]: 61.59%
- Activity [16]: 41.59%
- Activity [17]: 11.17%
- Activity [18]: 42.88%
- Activity [19]: 25.45%
- Activity [20]: 3.67%
- IC50 [1]: 0.42 µM
- IC50 [2]: 0.098 µM

- IC50 (HeLa): > 80 µM
SMILES: O=C(CSc1ccc(NC(=O)C(Cl)(Cl)Cl)cc1)Nc1ccc(Cl)cn1
- IC50 [1]: > 80 µM
- IC50 [2]: > 80 µM

- IC50 (HeLa): > 80 µM
SMILES: COc1ccccc1C(=O)Nc1nnc(SCC(=O)Nc2ccc(Cl)cn2)s1
- IC50 [1]: > 80 µM
- IC50 [2]: > 80 µM

- IC50 (HeLa): 7.8 µM
SMILES: O=C(CCl)Nc1ccc(SCC(=O)Nc2ccccn2)cc1
- IC50 [1]: 11.9 µM
- IC50 [2]: 17.2 µM

- IC50 (HeLa): 5.3 µM
SMILES: O=C(CSc1nnc(NC(=O)CCCl)s1)Nc1ccc(Br)cn1
- IC50 [1]: 0.56 µM
- IC50 [2]: 0.43 µM

- IC50 (BXPC-3): 0.28 µM
- IC50 (HCT-116): 1.2 µM
- IC50 (A549): 6.2 µM
- IC50 (HepG2): 5.8 µM
- IC50 (Bel-7402): 0.67 µM
- IC50 (SMMC-7721): 0.43 µM
- IC50 (HT-29): 13.7 µM
- IC50 (HeLa): 2.1 µM
SMILES: O=C(CCl)Nc1ccc(SCC(=O)Nc2ccc(Br)cn2)cc1
- IC50 [1]: 0.53 µM
- IC50 [2]: 0.29 µM

- IC50 (HeLa): > 80 µM
SMILES: C=CC(=O)Nc1ccc(SCC(=O)Nc2ccccn2)cc1
- IC50 [1]: 76.8 µM
- IC50 [2]: 23.4 µM

- IC50 (HeLa): > 80 µM
SMILES: COc1ccccc1C(=O)Nc1nnc(SCC(=O)Nc2ccc(Br)cn2)s1
- IC50 [1]: > 80 µM
- IC50 [2]: > 80 µM

- IC50 (HeLa): > 80 µM
SMILES: C=CC(=O)Nc1ccc(SCC(=O)NCc2cccc(Cl)c2)cc1
- IC50 [1]: 74.5 µM
- IC50 [2]: 21.1 µM

- IC50 (HeLa): > 80 µM
SMILES: O=C(CCCCl)Nc1ccc(SCC(=O)Nc2ccc(Cl)cn2)cc1
- IC50 [1]: > 80 µM
- IC50 [2]: > 80 µM

- IC50 (HeLa): > 80 µM
SMILES: O=C(CSc1ccc(NC(=O)CCl)cc1)NCc1cccc(Cl)c1
- IC50 [1]: 33.4 µM
- IC50 [2]: 7.8 µM

- IC50 (HeLa): > 80 µM
SMILES: O=C(CSc1nnc(NC(=O)CCCCl)s1)Nc1ccc(Cl)cn1
- IC50 [1]: 55.2 µM
- IC50 [2]: > 80 µM

- IC50 (HeLa): 15.2 µM
SMILES: O=C(CSc1nnc(NC(=O)C(Cl)Cl)s1)Nc1ccc(Br)cn1
- IC50 [1]: 5.3 µM
- IC50 [2]: 6.5 µM

- IC50 (HeLa): 10.9 µM
SMILES: Cc1ccc(NC(=O)CSc2nnc(NC(=O)CCl)s2)nc1
- IC50 [1]: 15.4 µM
- IC50 [2]: 18.3 µM

- IC50 (HeLa): 25.2 µM
SMILES: C=CC(=O)Nc1ccc(SCC(=O)Nc2cc(Cl)ccn2)cc1
- IC50 [1]: 19.7 µM
- IC50 [2]: 14.7 µM

- IC50 (HeLa): 21.7 µM
SMILES: O=C(CCCl)Nc1ccc(SCC(=O)Nc2cc(Cl)ccn2)cc1
- IC50 [1]: 10.9 µM
- IC50 [2]: 12.3 µM

- IC50 (HeLa): 3.4 µM
SMILES: O=C(CSc1nnc(NC(=O)CCl)s1)Nc1ccc(Br)cn1
- IC50 [1]: 7.5 µM
- IC50 [2]: 13.9 µM

- IC50 (HeLa): > 80 µM
SMILES: O=C(CSc1ccc(NC(=O)C(Cl)Cl)cc1)Nc1ccc(Br)cn1
- IC50 [1]: 47.8 µM
- IC50 [2]: 56.8 µM

- IC50 (HeLa): 2.8 µM
SMILES: O=C(CCl)Nc1ccc(SCC(=O)Nc2cc(Cl)ccn2)cc1
- IC50 [1]: 5.6 µM
- IC50 [2]: 0.85 µM

- IC50 (HeLa): 15.6 µM
SMILES: O=C(CCCl)Nc1ccc(SCC(=O)Nc2ccc(Br)cn2)cc1
- IC50 [1]: 1.6 µM
- IC50 [2]: 24.3 µM

- IC50 (HeLa): 70.4 µM
SMILES: O=C(CCCl)Nc1ccc(SCC(=O)Nc2ccccn2)cc1
- IC50 [1]: 65.4 µM
- IC50 [2]: 29.5 µM

- IC50 (HeLa): > 80 µM
SMILES: COc1ccccc1C(=O)Nc1nnc(SCC(=O)Nc2c(C)ccnc2Cl)s1
- IC50 [1]: > 80 µM
- IC50 [2]: > 80 µM

- IC50 (HeLa): 3.6 µM
SMILES: O=C(CSc1nnc(NC(=O)CCl)s1)Nc1ccc(Cl)cn1
- IC50 [1]: 5.7 µM
- IC50 [2]: 8.6 µM

- IC50 (HeLa): 25.8 µM
SMILES: O=C(CSc1nnc(NC(=O)c2c(Cl)cccc2Cl)s1)Nc1ccc(Br)cn1
- IC50 [1]: 16.8 µM
- IC50 [2]: 18.6 µM

- IC50 (HeLa): > 80 µM
SMILES: O=C(CSc1ccc(NC(=O)CCCl)cc1)NCc1ccc(Cl)cc1
- IC50 [1]: 60.8 µM
- IC50 [2]: 31.4 µM

- IC50 (HeLa): > 80 µM
SMILES: CC(C)(C)C(=O)Nc1ccc(SCC(=O)Nc2ccc(Cl)cn2)cc1
- IC50 [1]: 67.2 µM
- IC50 [2]: > 80 µM
